Env fusion inh – inhibitors of HIV-1 Env-driven cell-cell fusion, primary screen, HeLa-JRFL effector, CEM21 target cells, luciferase; inhibition, % at 12.3 µM; hit rate 1.1% among 360,000;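 active = mean replicate inhibition score of at least 50 and every replicate individually at or above 50; inconclusive = only one of the two criteria met; inactive = mean below 50 and not all replicates reaching 50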
ERAP1 inh – human ERAP1 aminopeptidase inhibitors, primary screen, biochemical, single point, plate reader; Endoplasmic reticulum aminopeptidase 1 (Homo sapiens), Q9NZ08; inhibition, % at 10.7 µM; recombinant ERAP1, Leu-AMC fluorescence, 60 min; hit rate 0.15% among 340,000;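 active = mean replicate inhibition of at least 30%, or all replicates individually reaching that 30% level; inactive = mean below 30% and not every replicate reaching it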
Ecoli rRNA inh – reduced GFP signal of wild-type E. coli, primary screen, bacterial rRNA inhibitor project, GFP/RFP fluorescence, OD600, single point. AID 720706, 2013. hit rate 1.6% among 350,000. GFP signal change (wild-type ribosome), % (concentration not given with the values). E. coli WT GFP vs humanized-ribosome RFP mutants, 24 h; active compounds read low; DMSO median 0, no signal -100;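 active = significant combined selectivity score with lowered wild-type GFP, culture density cut under 30%, mutant RFP and density less affected; inactive = any of these conditions unmet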
Cneo AK release – Cryptococcus neoformans cell lysis inducers, primary screen, AK release luminescence, single concentration; hit rate 0.2% among 360,000; lysis activity, % at 15 µM; C. neoformans lysis, adenylate kinase release luminescence, 4 h; normalised: neutral wells 0, clomiphene wells 100;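 active = mean lysis activity across replicates of at least 80%, whatever share of replicates individually reach that level; inactive = mean lysis activity below 80%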
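Assay system: log-phase C. neoformans yeast / Quantity: yeast cell density of 5 × 10^6 cells/mL / Medium: fresh YPD growth medium / Compound: single dose / Timing: static 4 h at 37 °C with compound, 1 h detection / Measured by: adenylate kinase release luminescence / Read-out: lysis from increased AK signal / Benchmarks: Clomiphene as positive lysis control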
PGC1a acetyl inh – inhibitors of PGC1a acetylation signal, primary screen, cell-based, U2OS, AlphaScreen, inhibitor mode | hit rate 0.17% among 350,000 | AlphaScreen anti-acetyl-lysine; with virally co-expressed GCN5 acetyltransferase | inhibition, % at 15.6 µM;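 active = every replicate shows inhibition of at least 40%; inconclusive = mean inhibition at least 40% but some replicate below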
FGF22 binding-1 – binders of human FGF22 protein, primary screen, FGF22 synaptogenesis inhibitor project, biophysical, thermal shift, single point; Fibroblast growth factor 22 (Homo sapiens), Q9HCT0; recombinant FGF22 thermal shift, SYPRO orange fluorescence; percent of sucrose octasulfate shift, DMSO zero; activity (Tm shift, normalised), % at 9.99 µM; hit rate 1.5% among 340,000;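 active = mean Tm shift, scaled 0 neutral to 100 positive control, at about 1.3% or above, every replicate too, limit read from the data; inconclusive = no clear call, values can overlap the other calls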
Target sequence (Q9HCT0 whole entry, looked up): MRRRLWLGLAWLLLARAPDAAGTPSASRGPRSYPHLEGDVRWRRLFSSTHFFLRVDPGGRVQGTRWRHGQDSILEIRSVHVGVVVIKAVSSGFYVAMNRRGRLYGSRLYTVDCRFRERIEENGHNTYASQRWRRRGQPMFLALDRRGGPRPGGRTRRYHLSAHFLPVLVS
FGF22 binding-2 – binders of human FGF22 protein, dose response, FGF22 synaptogenesis inhibitor project, biophysical, thermal shift, cherry-pick retest; shares compounds with FGF22 binding-1; recombinant FGF22 thermal shift, SYPRO orange fluorescence; thermal shift activity, °C (ΔTm) at 38 µM; hit rate 2% among 1,000; AID 720646, 2013;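 active = fitted rise in melting shift crosses a set limit at or below the top valid dose tested; inconclusive = flat fit at mid-level activity, or a poor quality fit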
TSA no protein – compound-only thermal shift signal without protein, dose response, artefact control for FGF22 binder project, biochemical, cherry-picked samples, RT-PCR instrument | hit rate 2% among 1,000 | compound-only SYPRO orange thermal shift counter-screen, no protein | shares compounds with FGF22 binding-1 | AC50, µM (series often up to 38 µM);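 active = rising signal whose fitted curve reaches the 0.54 level within the top valid dose, showing a melting point, actives reach about 13 µM in these data; inactive = the rest, including activity in the opposite direction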; also: value is where the raw curve crosses a fixed level and not half-maximal
AID977621 – growth inhibition of wild-type GFP E. coli, dose response, H69 mutant RFP, cherry-pick; shares compounds with Ecoli rRNA inh; E. coli wild-type GFP strain growth, fluorescence, 24 h; activity change, negative = inhibition at 50 µM; 1,900 tested, under 10 active; AID 977621, 2014;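 active = Wild-type ribosome reporter drop at least double the humanized mutant ribosome reporter drop, growth loss under a set limit; inconclusive = no clear call, values can overlap the other calls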;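 also: wild-type GFP and H69 mutant RFP strains grown together 50/50 in each well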
AID977628 – E. coli growth inhibition, wild-type GFP versus h24 humanized RFP strain, dose response, h24 mutant RFP vs wild-type GFP, cherry-pick | shares compounds with Ecoli rRNA inh | E. coli WT GFP strain growth, fluorescence, 24 h | activity change, negative = inhibition at 50 µM | 1,900 tested, under 10 active;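 active = compound lowering the normal-ribosome reporter at least twice as much as the humanized-ribosome reporter, growth loss under a set limit; inconclusive = no clear call, values can overlap the other calls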;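 also: wild-type GFP and h24 humanized RFP strains co-cultured 1 to 1 per well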
Each line names hits and unclear results; the compound was inactive in the other large screens (follow-up assays come after a bar, where shown). An excerpt weighted towards active compounds, which were near 3.5% of everything screened.

CC(C)OCCCNC(=O)c1c(N)n(Cc2cccs2)c2nc3ccccc3nc12	none (no result: Env fusion inh, ERAP1 inh, Ecoli rRNA inh, FGF22 binding-1)
CC[C@H]1CN2CCC1C[C@@H]2[C@H](O)c1ccnc2ccc(OC)cc12 (some centres undefined)	none (no result: Ecoli rRNA inh)
O=C1NC(=O)C(=Cc2ccc3c(c2)OCO3)C(=O)N1	none (no result: Cneo AK release, PGC1a acetyl inh)
COc1cccc(-c2ccc([C@H]3[C@@H](CO)N4CCCCN(C(=O)Cc5ccncc5)C[C@@H]34)cc2)c1	none (no result: Env fusion inh)
CC(C)CCn1c(N)c(C(=O)NCc2cccs2)c2nc3ccccc3nc21	Ecoli rRNA inh -21.9 (no result: Env fusion inh) | AID977621 inactive | AID977628 inconclusive
Cc1c(C(=O)Nc2ccccc2)c2cc(O)ccc2n1Cc1ccccc1	Ecoli rRNA inh -19.8 | AID977621 inactive | AID977628 inconclusive
CC(=O)Nc1ccc(S(=O)(=O)N2Cc3ccccc3-n3nncc3C2)cc1	FGF22 binding-1 23.2 (no result: Env fusion inh, Cneo AK release) | FGF22 binding-2 inactive | TSA no protein inactive
CCOc1ccc(-n2c(O)c(N=Nc3ccc([N+](=O)[O-])cc3)c(=O)[nH]c2=O)cc1	none (no result: Cneo AK release, PGC1a acetyl inh)
CC(C)Cc1nc(N2CCNCC2)c(C#N)c2c1CCC2	Ecoli rRNA inh -20.7 | AID977621 inactive
O=C(c1ccc(F)cc1Cl)N1CCC2(CC1)OCCO2	none
O=C(Nc1ccccc1)c1cccn(Cc2ccccc2)c1=O	FGF22 binding-1 1.4 (no result: Cneo AK release) | FGF22 binding-2 inactive | TSA no protein inactive
O=C(NCCN1CCC2(CC1)C(=O)NCN2c1ccccc1)c1ccc2ccccc2c1	Env fusion inh inconclusive, FGF22 binding-1 1.9 (no result: Cneo AK release, PGC1a acetyl inh) | FGF22 binding-2 inactive | TSA no protein inactive
CCOC(=O)C1(CCOc2ccccc2)CCN(C2Cc3ccccc3C2)CC1	none (no result: Cneo AK release, PGC1a acetyl inh)
COc1cccc(-c2ccc([C@@H]3[C@@H](CO)N4CCCCN(C(=O)Cc5ccncc5)C[C@@H]34)cc2)c1	FGF22 binding-1 1.4 (no result: Env fusion inh) | FGF22 binding-2 inactive | TSA no protein inactive
Oc1c(Br)cc(Br)cc1Br	Ecoli rRNA inh -21.4 (no result: Env fusion inh) | AID977621 inactive | AID977628 inactive
O=C(c1sc2ccccc2c1Cl)N1CCC2(CC1)OCCO2	Ecoli rRNA inh -19.6 (no result: Env fusion inh) | AID977621 inactive | AID977628 inactive
Cc1ccccc1-n1c(O)c(/C=N/NC(=O)c2ccccc2O)c(=O)[nH]c1=S	FGF22 binding-1 1.8 (no result: ERAP1 inh) | FGF22 binding-2 inactive | TSA no protein inactive
CCOC(=O)C12C(=O)OCC1C2c1ccccc1 (centres undefined)	Ecoli rRNA inh -4.1 (no result: Cneo AK release, PGC1a acetyl inh) | AID977621 inactive | AID977628 inactive
O=C(N/N=C/c1c(O)n(C2CC2)c(=S)[nH]c1=O)c1ccccc1O	none (no result: ERAP1 inh, Ecoli rRNA inh, Cneo AK release, PGC1a acetyl inh, FGF22 binding-1)
CCS(=O)(=O)NCc1nnc2n1-c1ccc(Cl)cc1C(c1ccccc1)=NC2	none (no result: ERAP1 inh, Ecoli rRNA inh, FGF22 binding-1)
CSc1ccc(CN2CCN(Cc3ccccc3Cl)CC2)cc1	Ecoli rRNA inh -22.5 (no result: Cneo AK release, PGC1a acetyl inh) | AID977628 inconclusive
COC(=O)[C@H]1[C@H](CO)[C@H]2Cn3c(ccc(-c4ccccc4F)c3=O)[C@@H]1N2Cc1ccccc1	none (no result: Env fusion inh, PGC1a acetyl inh)

Screens: PubChem BioAssay, Broad Institute
